Reference: ChEMBL document CHEMBL1122592, “Synthesis and evaluation of radioiodinated terminal p-iodophenyl-substituted alpha- and beta-methyl-branched fatty acids” (1984)

Experiments:
Type in all cases: functional
Rattus norvegicus [1] = assay: Kidneys uptake in percent injected dose/gram (range) was determined in female fischer rat after 1251-labelled compound complexed with bovine serum albumin was injected intravenously after 60 minutes
Outline: (§1)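 Female Fischer 344 rats, 10–12 weeks old (170–200 g), fed and watered ad libitum. ¹²⁵I-labeled fatty acid in 0.5 mL absolute ethanol added dropwise to stirred 6% bovine serum albumin at 40 °C (final ethanol 10%), 0.22-μm filtered, given into a lateral tail vein under ether anesthesia. At set times: ether anesthesia, cervical fracture, organs excised, rinsed, blotted, weighed and gamma counted. Values are % injected dose/g, 3–4 rats per time point.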

Rattus norvegicus [2] = assay: Blood uptake in percent injected dose/gram (range) was determined in female fischer rat after 1251-labelled compound complexed with bovine serum albumin was injected intravenously after 5 minutes; outline: as §1
Rattus norvegicus [3] = assay: Thyroid uptake in percent injected dose/gram (range) was determined in female fischer rat after 1251-labelled compound complexed with bovine serum albumin was injected intravenously after 60 minutes; outline: as §1
Rattus norvegicus [4] = assay: Thyroid uptake in percent injected dose/gram (range) was determined in female fischer rat after 1251-labelled compound complexed with bovine serum albumin was injected intravenously after 5 minutes; outline: as §1
Rattus norvegicus [5] = assay: Heart uptake in percent injected dose/gram (range) was determined in female fischer rat after 1251-labelled compound complexed with bovine serum albumin was injected intravenously after 60 minutes; outline: as §1
Rattus norvegicus [6] = assay: Blood uptake in percent injected dose/gram (range) was determined in female fischer rat after 1251-labelled compound complexed with bovine serum albumin was injected intravenously after 60 minutes; outline: as §1
Rattus norvegicus [7] = assay: Heart uptake in percent injected dose/gram (range) was determined in female fischer rat after 1251-labelled compound complexed with bovine serum albumin was injected intravenously after 5 minutes; outline: as §1
Rattus norvegicus [8] = assay: Kidneys uptake in percent injected dose/gram (range) was determined in female fischer rat after 1251-labelled compound complexed with bovine serum albumin was injected intravenously after 5 minutes; outline: as §1
Rattus norvegicus [9] = assay: Liver uptake in percent injected dose/gram (range) was determined in female fischer rat after 1251-labelled compound complexed with bovine serum albumin was injected intravenously after 60 min; outline: as §1
Rattus norvegicus [10] = assay: Lungs uptake in percent injected dose/gram (range) was determined in female fischer rat after 1251-labelled compound complexed with bovine serum albumin was injected intravenously after 5 minutes; outline: as §1
Rattus norvegicus [11] = assay: Liver uptake in percent injected dose/gram (range) was determined in female fischer rat after 1251-labelled compound complexed with bovine serum albumin was injected intravenously after 5 minutes; outline: as §1
Rattus norvegicus [12] = assay: Lungs uptake in percent injected dose/gram (range) was determined in female fischer rat after 1251-labelled compound complexed with bovine serum albumin was injected intravenously after 60 minutes; outline: as §1
Rattus norvegicus [13] = assay: Kidneys uptake in percent injected dose/gram (range) was determined in female fischer rat after 1251-labelled compound complexed with bovine serum albumin was injected intravenously after 30 minutes; outline: as §1
Rattus norvegicus [14] = assay: Blood uptake in percent injected dose/gram (range) was determined in female fischer rat after 1251-labelled compound complexed with bovine serum albumin was injected intravenously after 5 hours; outline: as §1
Rattus norvegicus [15] = assay: Heart uptake in percent injected dose/gram (range) was determined in female fischer rat after 1251-labelled compound complexed with bovine serum albumin was injected intravenously after 30 minutes; outline: as §1
Rattus norvegicus [16] = assay: Lungs uptake in percent injected dose/gram (range) was determined in female fischer rat after 1251-labelled compound complexed with bovine serum albumin was injected intravenously after 30 minutes; outline: as §1
Rattus norvegicus [17] = assay: Heart uptake in percent injected dose/gram (range) was determined in female fischer rat after 1251-labelled compound complexed with bovine serum albumin was injected intravenously after 5 hours; outline: as §1
Rattus norvegicus [18] = assay: Kidneys uptake in percent injected dose/gram (range) was determined in female fischer rat after 1251-labelled compound complexed with bovine serum albumin was injected intravenously after 5 hours; outline: as §1
Rattus norvegicus [19] = assay: Thyroid uptake in percent injected dose/gram (range) was determined in female fischer rat after 1251-labelled compound complexed with bovine serum albumin was injected intravenously after 30 minutes; outline: as §1
Rattus norvegicus [20] = assay: Thyroid uptake in percent injected dose/gram (range) was determined in female fischer rat after 1251-labelled compound complexed with bovine serum albumin was injected intravenously after 5 hours; outline: as §1
Rattus norvegicus [21] = assay: Lungs uptake in percent injected dose/gram (range) was determined in female fischer rat after 1251-labelled compound complexed with bovine serum albumin was injected intravenously after 5 hours; outline: as §1
Rattus norvegicus [22] = assay: Liver uptake in percent injected dose/gram (range) was determined in female fischer rat after 1251-labelled compound complexed with bovine serum albumin was injected intravenously after 30 minutes; outline: as §1
Rattus norvegicus [23] = assay: Blood uptake in percent injected dose/gram (range) was determined in female fischer rat after 1251-labelled compound complexed with bovine serum albumin was injected intravenously after 30 minutes; outline: as §1
Rattus norvegicus [24] = assay: Liver uptake in percent injected dose/gram (range) was determined in female fischer rat after 1251-labelled compound complexed with bovine serum albumin was injected intravenously after 5 hours; outline: as §1
Rattus norvegicus [25] = assay: Kidneys uptake in percent injected dose/gram (range) was determined in female fischer rat after 1251-labelled compound complexed with bovine serum albumin was injected intravenously after 4 hours; outline: as §1
Rattus norvegicus [26] = assay: Liver uptake in percent injected dose/gram (range) was determined in female fischer rat after 1251-labelled compound complexed with bovine serum albumin was injected intravenously after 4 hours; outline: as §1
Rattus norvegicus [27] = assay: Lungs uptake in percent injected dose/gram (range) was determined in female fischer rat after 1251-labelled compound complexed with bovine serum albumin was injected intravenously after 4 hours; outline: as §1
Rattus norvegicus [28] = assay: Blood uptake in percent injected dose/gram (range) was determined in female fischer rat after 1251-labelled compound complexed with bovine serum albumin was injected intravenously after 4 hours; outline: as §1
Rattus norvegicus [29] = assay: Thyroid uptake in percent injected dose/gram (range) was determined in female fischer rat after 1251-labelled compound complexed with bovine serum albumin was injected intravenously after 60 min; outline: as §1
Rattus norvegicus [30] = assay: Heart uptake in percent injected dose/gram (range) was determined in female fischer rat after 1251-labelled compound complexed with bovine serum albumin was injected intravenously after 4 hours; outline: as §1
Rattus norvegicus [31] = assay: Thyroid uptake in percent injected dose/gram (range) was determined in female fischer rat after 1251-labelled compound complexed with bovine serum albumin was injected intravenously after 4 hours; outline: as §1

Row | SMILES | Activity (Rattus norvegicus [1]) | Activity (Rattus norvegicus [2]) | Activity (Rattus norvegicus [3]) | Activity (Rattus norvegicus [4]) | Activity (Rattus norvegicus [5]) | Activity (Rattus norvegicus [6]) | Activity (Rattus norvegicus [7]) | Activity (Rattus norvegicus [8]) | Activity (Rattus norvegicus [9]) | Activity (Rattus norvegicus [10]) | Activity (Rattus norvegicus [11]) | Activity (Rattus norvegicus [12]) | Activity (Rattus norvegicus [13]) | Activity (Rattus norvegicus [15]) | Activity (Rattus norvegicus [16]) | Activity (Rattus norvegicus [19]) | Activity (Rattus norvegicus [22]) | Activity (Rattus norvegicus [23]) | Activity (Rattus norvegicus [25]) | Activity (Rattus norvegicus [26]) | further results
1 | O=C(O)CCCCCCCCCCCCCc1ccc(I)cc1 | 1.94% | 1.58% | 2.56% | 1.64% | 1.78% | 1.48% | 2.72% | 1.64% | 2.04% | 1.55% | 4.82% | 1.39% |  |  |  |  |  |  |  |  | 
2 | CC(CCCCCCCCCCCCc1ccc(I)cc1)C(=O)O (racemic) | 1.85% | 1.8% | 11.5% | 7.56% | 1.52% | 1.64% | 1.71% | 1.68% | 2.94% | 1.13% | 7.61% | 1.13% | 1.95% | 1.58% | 1.03% | 5.3% | 3.85% | 1.83% |  |  | Activity (Rattus norvegicus [14]): 1.07%; Activity (Rattus norvegicus [17]): 0.59%; Activity (Rattus norvegicus [18]): 1.36%; Activity (Rattus norvegicus [20]): 13.95%; Activity (Rattus norvegicus [21]): 0.77%; Activity (Rattus norvegicus [24]): 1.52%
3 | CC(CCCCCCCCCCCCc1ccc(I)cc1)CC(=O)O (racemic) [IODOFILTIC ACID] | 2.14% | 0.71% |  | 6.78% | 4.26% | 1.7% | 4.62% | 1.08% | 1.92% | 1.45% | 8.32% | 1.21% | 1.71% | 3.63% | 1.15% | 9.26% | 3.66% | 1.6% | 1.49% | 0.95% | Activity (Rattus norvegicus [27]): 0.91%; Activity (Rattus norvegicus [28]): 1.13%; Activity (Rattus norvegicus [29]): 10.66%; Activity (Rattus norvegicus [30]): 2.27%; Activity (Rattus norvegicus [31]): 9.69%
4 | O=C(O)CCCCCCCCCCCCCCc1ccc(I)cc1 [IOCANLIDIC ACID] | 1.05% | 0.91% | 7.37% | 7.08% | 2.34% | 1.32% | 2.98% | 0.84% | 3.76% | 1.26% | 6.69% | 1.29% | 1.08% | 2.67% | 1.36% | 10.28% | 5.31% | 1.5% | 0.88% | 1.72% | Activity (Rattus norvegicus [27]): 0.97%; Activity (Rattus norvegicus [28]): 0.7%; Activity (Rattus norvegicus [30]): 0.93%; Activity (Rattus norvegicus [31]): 8.54%
